Reference: ChEMBL document CHEMBL1125363, “Novel piperidine sigma receptor ligands as potential antipsychotic drugs” (J Med Chem, 1992)

Legend:
Mus musculus [1] = species on record: Mus musculus; test: Oral potency tested by using anti-mescaline test; type: functional
Method in brief: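 Mice; mescaline was given to evoke hallucinogen-type behaviour, and the test compound was dosed orally to antagonise it. Potency is the ED50 in mg/kg po. Some ED50s are the average of three measurements.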

[2] = biological target: Sigma non-opioid intracellular receptor 1 (Mus musculus, UniProt O55242); test: In vitro binding affinity for the mouse sigma opioid receptor
[3] = biological target: Serotonin 2 (5-HT2) receptor (Mus musculus, UniProt Q02152+P34968+P35363); test: In vitro binding affinity for serotonin 5-hydroxytryptamine (5-HT) 2 receptors; type: protein assay
Rattus norvegicus = species on record: Rattus norvegicus; test: Oral potency tested using 5HTP induced head twitch test; type: functional
Mus musculus [4] = species on record: Mus musculus; test: Oral potency by using Anti aggression test
D(2) dopamine receptor = D(2) dopamine receptor (Mus musculus, UniProt P61168); test: In vitro binding affinity towards dopamine receptor D2
Mus musculus [5] = species on record: Mus musculus; test: Oral potency tested using apomorphine induced climbing test; type: functional
Mus musculus [6] = species on record: Mus musculus; test: Potency was tested using Anti mescaline test(Intra peritoneal); type: functional
Method in brief: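 Mouse mescaline-antagonism test with the test compound given intraperitoneally. Read-out is the ED50 in mg/kg ip.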

[7] = Oral potency by using Anti aggression test; type: functional
Method in brief: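 Mice were held in prolonged isolation, then exposed to intruders. The aggressive response was scored after oral dosing of the test compound. Potency is the ED50 in mg/kg po.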

D(2) dopamine receptor, sequence (P61168 whole entry): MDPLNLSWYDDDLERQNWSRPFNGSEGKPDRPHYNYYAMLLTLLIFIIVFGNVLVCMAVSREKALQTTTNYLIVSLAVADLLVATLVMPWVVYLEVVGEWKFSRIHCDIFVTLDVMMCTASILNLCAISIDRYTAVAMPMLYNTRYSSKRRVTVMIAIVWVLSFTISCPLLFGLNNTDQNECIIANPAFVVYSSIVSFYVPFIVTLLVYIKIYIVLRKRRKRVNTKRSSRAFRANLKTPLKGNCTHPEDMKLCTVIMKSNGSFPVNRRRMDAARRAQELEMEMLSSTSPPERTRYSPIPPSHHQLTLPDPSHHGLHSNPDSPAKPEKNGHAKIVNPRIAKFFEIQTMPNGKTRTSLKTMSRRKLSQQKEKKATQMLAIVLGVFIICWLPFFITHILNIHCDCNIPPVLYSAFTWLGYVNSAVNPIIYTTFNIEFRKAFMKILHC
Sigma non-opioid intracellular receptor 1, sequence (O55242 whole entry): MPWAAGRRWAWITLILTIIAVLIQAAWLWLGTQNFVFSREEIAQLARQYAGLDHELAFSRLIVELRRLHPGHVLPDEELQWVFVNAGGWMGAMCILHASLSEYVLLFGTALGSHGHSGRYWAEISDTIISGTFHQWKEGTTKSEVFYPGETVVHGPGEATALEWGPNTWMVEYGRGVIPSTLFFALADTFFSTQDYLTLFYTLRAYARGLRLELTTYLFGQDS

Row | SMILES | ED50 (Mus musculus [1]) [mg/kg] | Ki [2] [nM] | Ki [3] [nM] | ED50 (Rattus norvegicus) [mg/kg] | ED50 (Mus musculus [4]) [mg/kg] | IC50 (D(2) dopamine receptor) [nM] | ED50 (Mus musculus [5]) [mg/kg] | ED50 (Mus musculus [6]) [mg/kg] | ED50 [7] [mg/kg]
1 | Br.O=C(CC1CCN(CC2CC2)CC1)c1ccc(Cl)cc1 | 0.46 | 8 | 495 | 30 | 14 | 2000 | > 30 | – | –
2 | Br.O=C(CC1CCN(CCC2CC2)CC1)c1ccc(F)cc1 | < 10 | 11 | 12 | – | – | 220 | – | – | –
3 | Cl.c1ccc(CN2CCC(COC3CCCCC3)CC2)cc1 | – | 2 | 1363 | – | – | > 10000 | – | < 10 | –
4 | O=C(O)/C=C\C(=O)O.c1ccc(CCCOC2CCN(Cc3ccccc3)CC2)cc1 | – | 2 | – | – | – | 8100 | – | < 10 | –
5 | Fc1ccc(-c2ccc(OCC3CCN(CC4CC4)CC3)cc2)cc1 | < 30 | 83 | 396 | – | – | > 10000 | – | – | –
6 | c1ccc(OCC2CCN(CC3CC3)CC2)cc1 | 30 | 7 | 53 | – | – | 3170 | – | – | –
7 | Cl.Fc1ccc(OCC2CCN(Cc3ccccc3)CC2)cc1.O | 4 | 2 | 28 | – | – | 870 | > 30 | – | 8.2
8 | O.c1ccc2c(OCC3CCN(CC4CC4)CC3)ccnc2c1 | 19.2 | 50 | > 100 | – | – | 4850 | – | – | –
9 | Fc1ccc(OCC2CCN(Cc3ccncc3)CC2)cc1.O | 1.1 | 7 | 31 | – | – | 2750 | – | – | –
10 | Fc1ccc(OCC2CCN(CCC3CC3)CC2)cc1.O=C(O)/C=C/C(=O)O | 3.1 | 3 | – | < 10 | – | 428 | – | – | 4.5
11 | O.O=C(O)/C=C\C(=O)O.c1ccc(CN2CCC(COCc3ccc(-c4ccccc4)cc3)CC2)cc1 | – | 20 | 47 | – | – | 1850 | – | 10 | –
12 | O=S(=O)(CC1CCN(CCC2CC2)CC1)c1ccc(F)cc1 | 6.4 | 28 | 745 | – | – | > 10000 | – | – | –
13 | O=C(CC1CCN(CCc2ccc(C(F)(F)F)cc2)CC1)c1ccc(F)cc1 | < 10 | 9 | 3.3 | – | – | 10 | – | – | –
14 | O.O=C(CC1CCN(CCc2c[nH]c3ccccc23)CC1)c1ccc(F)cc1 | < 10 | 26 | 3.6 | – | – | 7 | – | – | –
15 | Cl.Clc1ccc(OCC2CCN(Cc3ccccc3)CC2)cc1 | 8 | 8.3 | 137 | > 10 | – | 4210 | – | – | 10
16 | c1ccc(Oc2ccc(OCC3CCN(CC4CC4)CC3)cc2)cc1 | > 30 | 24 | 584 | – | – | > 10000 | – | – | –
17 | O=C(CC1CCN(Cc2ccc(C(F)(F)F)cc2)CC1)c1ccc(F)cc1 | 1.8 | 3 | 6 | – | – | 195 | – | – | –
18 | Cl.Clc1ccc(OCC2CCN(CC3CC3)CC2)cc1Cl | 3.3 | 8 | 87 | – | – | 1650 | – | – | –
19 | FC(F)(F)c1ccc(OCC2CCN(Cc3ccccc3)CC2)cc1 | 6 | 2 | 350 | – | – | 1930 | – | – | –
20 | Fc1ccc(COCC2CCN(Cc3ccccc3)CC2)cc1.O=C(O)/C=C\C(=O)O | 14 | 2 | 272 | – | – | 3900 | – | – | –
21 | O.c1ccc(-c2ccc(OCC3CCN(CC4CC4)CC3)cc2)cc1 | 7.5 | 12 | > 10000 | > 30 | – | > 10000 | > 30 | – | 30
22 | O=C(O)/C=C\C(=O)O.c1ccc(CCCOCC2CCN(Cc3ccccc3)CC2)cc1 | – | 3.2 | 260 | – | – | 839 | – | < 10 | –
23 | Cl.Fc1ccc(COCC2CCN(CC3CCCCC3)CC2)cc1 | > 10 | 3 | 127 | – | – | 3350 | – | – | –
24 | C[S+]([O-])c1ccc(C(=O)CC2CCN(Cc3ccccc3)CC2)cc1.O (stereo not drawn) | > 30 | 53 | 204 | – | – | > 10000 | – | – | –
25 | O=C(CC1CCN(CCc2ccc(F)cc2)CC1)c1ccc(F)cc1 | 0.13 | 7 | 10 | – | – | 57 | – | – | –
26 | Cl.Fc1ccc(COCC2CCN(Cc3ccc4ccccc4c3)CC2)cc1 | – | – | 251 | – | – | 305 | – | > 10 | –
